pIC50: −log10 of the molar value. Calls of active or inactive are those of the source. The rule behind the calls is not given here.

In one series the target is Coagulation factor X (Homo sapiens, UniProt P00742). Description: Inhibition of purified factor 10a (unknown origin) using chromogenic substrate S-2222 by spectrophotometry. In outline:
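Chromogenic assay with S-2222 substrate in 0.05 M Tris-HCl pH 8.4 or 0.15 M NaCl. Reaction started by adding enzyme, and A405 read continuously at 37 °C. IC50 taken from a plot of logit residual activity against log inhibitor concentration. Mean of three separate determinations.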

For series [1], the system named is Plasma. Description: Anticoagulant activity in cynomolgus monkey plasma assessed as concentration required to double prothrombin time by coagulometry. Format: functional, Macaca fascicularis. In outline: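 Citrated cynomolgus monkey blood spun at 3000 rpm for 10 min to give platelet-poor plasma, stored at −40 °C. Prothrombin time measured by coagulometer at 37 °C with thromboplastin, compared against a distilled water control. CT2 (concentration doubling clotting time) estimated from each individual concentration–response curve. Mean of three separate determinations.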

Series [2] has as its system Cynomolgus monkey. The series can be described thus: Ex vivo anticoagulant activity in cynomolgus monkey plasma at 1 mg/kg, iv as single bolus dose measured after 5 mins post dose. The class given is functional, organism-based. Set-up: dose 1 mg/kg. Conditions: Macaca fascicularis. An outline of the steps:
(§1)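 Cynomolgus monkeys (n = 3) received a single intravenous bolus. Citrated blood was taken 5 min later and platelet-poor plasma prepared by centrifugation. PT expressed relative to normal cynomolgus monkey plasma, as mean + SD.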

The subject of series [3] is Cynomolgus monkey. Description: Ex vivo anticoagulant activity in cynomolgus monkey plasma at 1 to 10 mg/kg, po as single bolus dose measured after 5 mins post dose. The class given is functional, organism-based. To be noted: Macaca fascicularis.
Series [4] in a line: Lipophilicity, logD of the compound. Format: physicochemical. To be noted: octanol/water.
The nature of series [5]: Permeability of the compound at pH 6.5 after 2 hrs by PAMPA. The class given is ADME. Conditions: read-out: permeability. In outline:
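PAMPA in a filter-plate sandwich. Sample was 50 µM final, in buffer with 10% DMSO, filtered before use. Donor was pH 6.5 and acceptor pH 7.4. Plates incubated 2 h at 25 °C in humid air. Donor and acceptor contents quantified by UV spectrum (270–400 nm) against reference standards. n = 2.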
Background: In PAMPA a lipid-coated filter parts donor from acceptor wells.

The next series concerns the target Trypsin (Homo sapiens, UniProt P07477+P07478+P35030). The series can be described thus: Inhibition of purified trypsin (unknown origin) using chromogenic substrate S-2222 by spectrophotometry. Format: protein assay. An outline of the steps: (§2)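 Chromogenic amidolysis started by adding enzyme, with A405 monitored continuously at 37 °C. Thrombin was 0.20 U/mL final with S-2238. Trypsin was 1.0 U/mL final with S-2222. Hydrolysis rate recorded as mOD/min.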

The test system of series [6] is Plasma. The series can be described thus: Drug metabolism in cynomolgus monkey plasma assessed as formation of glucuronide metabolite at 10 mg/kg, po as single bolus dose measured after 1 to 24 hrs post dose. Format: ADME, organism-based, Macaca fascicularis. Set-up: dose 10 mg/kg, route oral. Conditions: in vivo. In outline:
(§3)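 Male cynomolgus monkeys (4.0–4.5 kg, n = 3), fasted, given 10 mg/kg orally as a suspension in 0.5% methylcellulose. Blood sampled at 1, 2, 4, 6, 8, 12 and 24 h and spun to plasma. Samples underwent solid-phase extraction, were dried, reconstituted in mobile phase and measured by LC–MS/MS for parent and glucuronide, with an internal standard. Dose and concentrations expressed as free form. LOQ 10 ng/mL.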

Series [7] concerns Cynomolgus monkey. The series can be described thus: Ex vivo anticoagulant activity in cynomolgus monkey plasma at 1 mg/kg, po as single bolus dose measured after 5 mins post dose. Format: functional, organism-based. Further details: dose 1 mg/kg. Conditions: Macaca fascicularis.
Another series concerns the target Prothrombin (Homo sapiens, UniProt P00734). Description: Inhibition of purified thrombin (unknown origin) using chromogenic substrate S-2238 by spectrophotometry. In outline:
as §2

Series [8] deals with Cynomolgus monkey. Description: Ex vivo anticoagulant activity in cynomolgus monkey plasma at 0.1 mg/kg, iv as single bolus dose measured after 5 mins post dose. Format: functional, organism-based. Set-up: dose 0.1 mg/kg. To be noted: Macaca fascicularis. An outline of the steps:
as §1

In series [9] the test system is Plasma. The series can be described thus: Drug level in cynomolgus monkey plasma treated with 4'-Bromo-2'-[(5-chloro-2-pyridyl)carbamoyl]-6'-hydroxyl-1-isopropylpiperidine-4-carboxanilide hydrochloride at 10 mg/kg, po as single bolus dose measured after 1 to 24 hrs post dose. Further details: dose 10 mg/kg, route oral. Conditions: in vivo. Format: ADME, organism-based, Macaca fascicularis. In outline: as §3

Coagulation factor X, sequence (P00742 41-179 limits assumed): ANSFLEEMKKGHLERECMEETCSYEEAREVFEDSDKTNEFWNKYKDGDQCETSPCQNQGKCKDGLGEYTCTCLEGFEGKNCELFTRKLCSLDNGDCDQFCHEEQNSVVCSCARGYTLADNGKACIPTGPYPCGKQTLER
Coagulation factor X, sequence (P00742 235-488 limits assumed): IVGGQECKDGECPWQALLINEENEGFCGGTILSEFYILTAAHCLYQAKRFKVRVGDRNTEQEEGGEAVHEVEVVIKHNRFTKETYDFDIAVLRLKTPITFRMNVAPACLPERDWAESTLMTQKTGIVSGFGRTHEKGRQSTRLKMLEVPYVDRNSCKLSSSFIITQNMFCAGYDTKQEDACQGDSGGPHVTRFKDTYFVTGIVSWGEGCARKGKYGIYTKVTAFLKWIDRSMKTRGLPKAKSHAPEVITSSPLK

In general, pIC50 refers to −log10 of the IC50, conventionally taken in molar units. With `CC(C)N1CCC(C(=O)Nc2c(O[C@@H]3O[C@H](C(=O)O)[C@@H](O)[C@H](O)[C@H]3O)cc(Cl)cc2C(=O)Nc2ccc(Cl)cn2)CC1`, on Coagulation factor X, the pIC50 is 7.82.
Usually logD stands for lipophilicity at a set pH, counting ionised and neutral species. As for `CC(C)N1CCC(C(=O)Nc2ccc(Cl)cc2C(=O)Nc2ccc(Cl)cn2)CC1`, the 2PT with Plasma [1] amounted to 0.22 µM. At Coagulation factor X, this molecule had a negative-log IC50 (pIC50) of 8.24. In addition, the result in the series with Cynomolgus monkey [2] and in the series with Cynomolgus monkey [3] was Active. Besides, the logD in [4] amounted to 1.8. Also, in [5], the Papp at 2 h is over 30 ×10⁻⁶ cm/s.
A word on the IC50: it is the point on the concentration scale where inhibition reaches its midpoint. With `CC(C)N1CCC(C(=O)Nc2c(O)cc(Br)cc2C(=O)Nc2ccc(Cl)cn2)CC1`, the 2PT in the series with Plasma [1] turned out to be 0.31 µM. The pIC50 at Coagulation factor X is 8.40; against Prothrombin it was under 4.00. Moreover, at Trypsin, the half-inhibitory concentration (IC50) was over 100000 nM. Moreover, the Drug metabolism result with Plasma [6] is reported as “metabolite_detected”. Also, in the series with Cynomolgus monkey [7], the outcome was Active. For the same molecule, the Papp at 2 h in series [5] is over 30 ×10⁻⁶ cm/s.
With `CC(C)N1CCC(C(=O)Nc2c(O[C@@H]3O[C@H](C(=O)O)[C@@H](O)[C@H](O)[C@H]3O)cc(Br)cc2C(=O)Nc2ccc(Cl)cn2)CC1`, the 2PT in the series on Plasma [1] came to 0.28 µM. The pIC50 is 8.31 at Coagulation factor X and under 4.00 at Prothrombin. This molecule yielded an IC50 against Trypsin of over 100000 nM. For the same molecule, the logD in series [4] is -1.1. Moreover, in the series on Cynomolgus monkey [8], the outcome was Active. In the series on Plasma [9], the Drug metabolism entry is on record as “metabolite_detected”.
`CC(C)N1CCC(C(=O)Nc2c(O)cc(Cl)cc2C(=O)Nc2ccc(Cl)cn2)CC1` gave a pIC50 at Coagulation factor X of 8.09.

These data come from ChEMBL document CHEMBL3352753, “Novel strategy to boost oral anticoagulant activity of blood coagulation enzyme inhibitors based on biotransformation into hydrophilic conjugates” (Bioorg Med Chem, 2014).
